ChEMBL document CHEMBL4371071, “Muscarinic agonist, (±)-quinuclidin-3-yl-(4-fluorophenethyl)(phenyl)carbamate: High affinity, but low subtype selectivity for human M1 - M5 muscarinic acetylcholine receptors” (Bioorg Med Chem Lett, 2019)

Columns and labels:
[1] = target: T1, Muscarinic acetylcholine receptor M1 (Homo sapiens, UniProt P11229); experiment: Displacement of [3H]NMS from human M1 AChR expressed in CHO cell membranes after 1 to 2 hrs by liquid scintillation spectrometry method; assay type: cell-based
T1 sequence (P11229 whole entry): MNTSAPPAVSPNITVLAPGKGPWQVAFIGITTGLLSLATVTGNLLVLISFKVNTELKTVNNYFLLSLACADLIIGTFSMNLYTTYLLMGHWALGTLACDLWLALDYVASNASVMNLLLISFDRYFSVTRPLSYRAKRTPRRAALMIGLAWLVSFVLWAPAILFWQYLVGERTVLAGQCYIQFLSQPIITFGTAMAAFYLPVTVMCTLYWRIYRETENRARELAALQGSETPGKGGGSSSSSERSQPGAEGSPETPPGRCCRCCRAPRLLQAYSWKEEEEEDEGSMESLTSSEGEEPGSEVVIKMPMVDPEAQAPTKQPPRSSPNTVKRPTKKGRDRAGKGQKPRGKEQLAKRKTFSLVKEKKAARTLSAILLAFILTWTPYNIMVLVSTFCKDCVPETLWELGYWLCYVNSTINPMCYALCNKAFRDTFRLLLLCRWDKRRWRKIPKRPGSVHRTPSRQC

[2] = target: T2, Muscarinic acetylcholine receptor M3 (Homo sapiens, UniProt P20309); experiment: Displacement of [3H]NMS from human M3 AChR expressed in CHO cell membranes after 1 to 2 hrs by liquid scintillation spectrometry method; assay type: cell-based
Target sequence in this assay (P20309 whole entry): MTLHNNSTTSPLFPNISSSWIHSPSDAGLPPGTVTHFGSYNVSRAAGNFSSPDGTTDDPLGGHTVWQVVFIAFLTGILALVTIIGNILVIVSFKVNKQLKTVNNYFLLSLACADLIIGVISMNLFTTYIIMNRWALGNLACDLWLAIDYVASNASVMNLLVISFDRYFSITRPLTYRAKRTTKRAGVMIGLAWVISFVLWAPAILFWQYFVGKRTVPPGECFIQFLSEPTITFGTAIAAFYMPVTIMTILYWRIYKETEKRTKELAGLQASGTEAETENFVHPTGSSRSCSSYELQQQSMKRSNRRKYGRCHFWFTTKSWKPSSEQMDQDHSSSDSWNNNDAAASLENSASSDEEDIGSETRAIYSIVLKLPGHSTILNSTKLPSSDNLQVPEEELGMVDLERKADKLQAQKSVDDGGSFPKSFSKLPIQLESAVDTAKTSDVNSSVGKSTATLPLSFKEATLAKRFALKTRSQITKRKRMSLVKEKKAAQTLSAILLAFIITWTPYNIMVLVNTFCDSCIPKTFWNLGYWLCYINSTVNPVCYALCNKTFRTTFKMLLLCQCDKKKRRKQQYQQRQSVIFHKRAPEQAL

[3] = target: T3, Muscarinic acetylcholine receptor M5 (Homo sapiens, UniProt P08912); experiment: Displacement of [3H]NMS from human M5 AChR expressed in CHO cell membranes after 1 to 2 hrs by liquid scintillation spectrometry method
T3 sequence (P08912 whole entry): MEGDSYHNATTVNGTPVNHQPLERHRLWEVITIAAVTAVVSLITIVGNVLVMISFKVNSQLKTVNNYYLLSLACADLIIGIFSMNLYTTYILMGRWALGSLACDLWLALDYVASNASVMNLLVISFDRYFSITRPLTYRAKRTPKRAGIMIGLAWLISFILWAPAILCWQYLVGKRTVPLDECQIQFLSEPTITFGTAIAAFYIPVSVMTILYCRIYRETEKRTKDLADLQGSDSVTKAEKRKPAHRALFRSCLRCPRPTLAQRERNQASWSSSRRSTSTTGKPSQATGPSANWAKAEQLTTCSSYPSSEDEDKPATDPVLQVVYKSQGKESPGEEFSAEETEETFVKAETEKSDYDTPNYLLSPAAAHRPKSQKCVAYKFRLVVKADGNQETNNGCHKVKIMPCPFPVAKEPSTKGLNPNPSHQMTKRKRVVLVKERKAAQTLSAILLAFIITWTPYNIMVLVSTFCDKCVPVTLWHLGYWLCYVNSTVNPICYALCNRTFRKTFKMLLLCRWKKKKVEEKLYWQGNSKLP
In short: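 CHO membranes expressing human M5 (10 µg protein/well) with 0.3 nM [3H]NMS and analog (1 nM–100 µM) in 50 mM Tris-HCl pH 7.4, 2 h at 25 °C. Filtered on GF/B, counted by scintillation. IC50 converted to Ki; three independent experiments in duplicate.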

[4] = target: T4, Muscarinic acetylcholine receptor M5 (Homo sapiens) (UniProt P08912); experiment: Displacement of [3H]NMS from human M5 AChR expressed in CHO cell membranes at 100 uM after 1 to 2 hrs by liquid scintillation spectrometry method relative to control
T4 sequence (whole entry): T3 sequence (P08912 whole entry)
In short: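 CHO membranes expressing human M5 (10 µg protein/well) with 0.3 nM [3H]NMS and analog (1 nM–100 µM) in 50 mM Tris-HCl pH 7.4, 2 h at 25 °C. […] Filtered on GF/B, counted by scintillation. IC50 converted to Ki; three independent experiments in duplicate.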

Homo sapiens = species on record: Homo sapiens; experiment: Selectivity ratio of Ki for displacement of [3H]NMS from human M1 AChR expressed in CHO cell membranes to Ki for displacement of [3H]NMS from human M5 AChR expressed in CHO cell membranes
[5] = target: T5, Muscarinic acetylcholine receptor M1 (Homo sapiens) (UniProt P11229); settings: CHO, at 100 µM
T5 sequence (whole entry): T1 sequence (P11229 whole entry)

[6] = target: T2, Muscarinic acetylcholine receptor M3; settings: CHO, at 100 µM
Target sequence in this assay (P20309 whole entry, looked up): as the sequence (P20309 whole entry) above

Row | SMILES | Ki [1] | Ki [2] | Ki [3] | Imax [4] | Ratio Ki (Homo sapiens) | Imax [5] | Imax [6]
1 | O=C(OCCCc1ccccc1)N(c1ccccc1)C1CN2CCC1CC2 (stereo not drawn) | 0.78 µM | 0.55 µM | 0.26 µM | 95.7% | 3 | 99.1% | 98.9%
2 | COc1ccc(COC(=O)N(c2ccccc2)C2CN3CCC2CC3)cc1 (stereo not drawn) | 0.71 µM | 1.15 µM | 0.47 µM | 97.1% | 1.5 | 97.9% | 95.7%
3 | COc1ccc(CCOC(=O)N(c2ccccc2)C2CN3CCC2CC3)cc1 (stereo not drawn) | 0.76 µM | 0.42 µM | 0.23 µM | 98.9% | 3.3 | 98.4% | 99.3%
4 | COc1ccc(CCN(C(=O)OC2CCCN(C)C2)c2ccccc2)cc1 (stereo not drawn) | 0.69 µM | 1.32 µM | 1.05 µM | 97.7% | 0.7 | 98.6% | 96.2%
5 | O=C(OCCc1ccc2c(c1)OCO2)N(c1ccccc1)C1CN2CCC1CC2 (stereo not drawn) | 0.63 µM | 0.29 µM | 0.24 µM | 97.1% | 2.6 | 99.6% | 98%
6 | O=C(OCCc1ccc(Cl)c(Cl)c1)N(c1ccccc1)C1CN2CCC1CC2 (stereo not drawn) | 0.37 µM | 0.26 µM | 0.08 µM | 98.8% | 4.5 | 99.9% | 99.8%
7 | COc1ccc(COC(=O)N(c2ccccc2)C2CN3CCC2CC3)cc1OC (stereo not drawn) | 0.77 µM | 1.02 µM | 0.55 µM | 98.7% | 1.4 | 96.8% | 95.4%
8 | COc1ccc(CCN(C(=O)OC2C[C@H]3CC[C@H](C2)N3C)c2ccccc2)cc1OC (stereo partly drawn) | 1.87 µM | 2.8 µM | 1.37 µM | 95.9% | 1.4 | 95.3% | 88.8%
9 | COc1ccc(CCN(C(=O)OC2CCN(C)CC2)c2ccccc2)cc1OC | 0.77 µM | 1.28 µM | 0.38 µM | 96.5% | 2 | 99% | 96.6%
10 | COc1ccc(CCCOC(=O)N(c2ccccc2)C2CN3CCC2CC3)cc1 (stereo not drawn) | 0.59 µM | 0.39 µM | 0.64 µM | 99.5% | 0.9 | 98.5% | 96.8%
11 | COc1ccc(CCN(C(=O)OC2CCCN(C)C2)c2ccccc2)cc1OC (stereo not drawn) | 4.3 µM | 4.36 µM | 4.49 µM | 89.2% | 1 | 94.3% | 85.6%
12 | CN1[C@@H]2CC[C@H]1C[C@@H](OC(=O)C(CO)c1ccccc1)C2 (stereo partly drawn) |  |  |  | 96.7% |  |  | 
13 | COc1ccc(CCOC(=O)N(c2ccccc2)C2CN3CCC2CC3)cc1OC (stereo not drawn) | 6.98 µM | 2.76 µM | 3.49 µM | 94% | 2 | 90.6% | 85.9%
14 | COc1ccc(CCN(C(=O)OC2CCN(C)CC2)c2ccccc2)cc1 | 0.28 µM | 0.57 µM | 0.19 µM | 99.7% | 1.5 | 99.8% | 99.7%
15 | COc1ccc(CCN(C(=O)OC2C[C@H]3CC[C@H](C2)N3C)c2ccccc2)cc1 (stereo partly drawn) | 0.35 µM | 0.27 µM | 0.24 µM | 97.9% | 1.5 | 99.7% | 98.9%
16 | COc1ccc(CCCOC(=O)N(c2ccccc2)C2CN3CCC2CC3)cc1F (stereo not drawn) | 0.43 µM | 0.25 µM | 0.26 µM | 99.4% | 1.7 | 100% | 99.8%
17 | CN1CCC(OC(=O)N(CCc2ccc(F)cc2)c2ccccc2)CC1 | 0.07 µM | 0.14 µM | 0.06 µM | 100% | 1.2 | 100% | 100%
